# The list is not random: actives were taken first. Their share in the collection is about 4.1%.
# KCNQ1 act = human KCNQ1 channel potentiation or activation; P51787; CHO-K1 KCNQ1, thallium flux FluxOR fluorescence; hits give high values; B-score at 10 µM; actives 0.35% (n = 310,000);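 active = fluorescence ratio B-score, a plate-corrected score, at least three library SD, with initial intensity B-score within 5 SD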
#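 Assay system: CHO-K1 cells stably expressing KCNQ1. Medium: assay buffer for compound exposure, DMSO matched across wells. Timing: 37 °C overnight plating, 90-min dark dye load, 20-min compound pretreatment. Signal: kinetic FluxOR fluorescence, 10 s baseline plus 110 s post-stimulus.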
# KCC2 mod = KCC2 (human) Cl- transport modulation. Q9H2X9. KCC2 cells, thallium flux FluoZin-2 fluorescence. B-score of Tl+ flux slope (higher = more flux/activation; lower = inhibition) at 10 µM. actives 2.2% (n = 190,000);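 active = thallium flux slope and its plate-corrected score both differing from the plate sample mean at a set confidence after two filtering rounds, in either direction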;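 note: slope of fluorescence scaled to starting intensity during 10 to 20 s after thallium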
# Target sequence (Q9H2X9 whole entry, looked up): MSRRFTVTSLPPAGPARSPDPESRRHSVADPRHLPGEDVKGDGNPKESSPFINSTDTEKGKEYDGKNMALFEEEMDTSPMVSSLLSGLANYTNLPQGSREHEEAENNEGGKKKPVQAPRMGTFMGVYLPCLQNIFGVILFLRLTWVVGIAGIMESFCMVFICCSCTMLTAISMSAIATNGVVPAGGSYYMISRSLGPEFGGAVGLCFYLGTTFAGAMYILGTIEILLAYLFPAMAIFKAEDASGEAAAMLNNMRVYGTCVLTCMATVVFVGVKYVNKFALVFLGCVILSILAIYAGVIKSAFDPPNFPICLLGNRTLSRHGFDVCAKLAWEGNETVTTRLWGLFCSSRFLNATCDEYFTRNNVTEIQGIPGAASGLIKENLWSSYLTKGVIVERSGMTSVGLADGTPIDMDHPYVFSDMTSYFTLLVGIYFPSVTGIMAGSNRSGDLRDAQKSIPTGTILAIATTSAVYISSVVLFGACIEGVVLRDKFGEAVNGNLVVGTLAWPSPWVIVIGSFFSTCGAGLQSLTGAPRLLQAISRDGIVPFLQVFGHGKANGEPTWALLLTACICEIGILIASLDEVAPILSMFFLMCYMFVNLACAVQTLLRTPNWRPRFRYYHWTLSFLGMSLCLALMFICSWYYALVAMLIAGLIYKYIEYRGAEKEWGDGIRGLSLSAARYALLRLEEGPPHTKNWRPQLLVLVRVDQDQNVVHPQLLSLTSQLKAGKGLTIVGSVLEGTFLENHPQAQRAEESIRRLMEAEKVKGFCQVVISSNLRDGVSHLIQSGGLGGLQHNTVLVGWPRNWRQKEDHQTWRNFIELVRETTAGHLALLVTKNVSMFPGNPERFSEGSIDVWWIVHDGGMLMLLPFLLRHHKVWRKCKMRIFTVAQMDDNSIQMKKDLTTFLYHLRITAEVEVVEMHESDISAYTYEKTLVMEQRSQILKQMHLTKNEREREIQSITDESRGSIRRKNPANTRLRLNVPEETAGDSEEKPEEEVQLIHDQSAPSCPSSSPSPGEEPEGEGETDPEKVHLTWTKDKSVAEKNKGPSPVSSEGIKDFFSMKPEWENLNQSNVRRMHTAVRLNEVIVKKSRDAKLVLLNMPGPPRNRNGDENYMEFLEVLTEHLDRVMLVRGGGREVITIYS
# KCNK3 inh = human KCNK3 channel inhibition, primary screen; CHO-KCNK3 thallium flux, FluxOR fluorescence; hits give low values; actives 0.84% (n = 340,000); B-score at 10 µM; O14649; AID 602410;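 active = B-score under library mean minus 4 SD, starting fluorescence ratio at most library mean plus 5 SD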;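 note: more negative B-score means stronger inhibition of thallium flux through KCNK3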
# KCNK9 block = human KCNK9 channel inhibition; actives 1.2% (n = 310,000); B-score at 10 µM; Q9NPC2; HEK293 KCNK9, FluxOR thallium flux fluorescence; hits give low values;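 active = ratio B-score over 3 SD below the library mean, with starting fluorescence within 5 SD of its mean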;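 note: negative B-score means less thallium flux so channel inhibition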
# KCNQ1 inh = human KCNQ1 channel inhibition | P51787 | CHO-K1 KCNQ1, FluxOR thallium flux fluorescence; hits give high values | B-score at 10 µM | actives 1.3% (n = 310,000) | AID 2642;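 active = compounds whose thallium flux B-score, printed positive for inhibition, exceeds three library SD while starting fluorescence stays within three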;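 note: channel opened by potassium depolarization with thallium stimulus after 20 min compound exposure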
# hERG protect = shields human hERG channel from block by proarrhythmic agents | Q12809 | CHO-hERG, FluxOR thallium flux, dofetilide IC70 present | activation (rescue from dofetilide block), less the hit threshold, % at 10 µM | actives 0.51% (n = 310,000);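 active = activation above the mean of controls blocked by dofetilide plus 5 SD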;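 note: thallium influx through hERG after potassium depolarization seen as dye fluorescence rise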
# KCNK3 confirm = human KCNK3 channel inhibition, confirmation assay; shares compounds with KCNK3 inh; CHO-KCNK3 thallium flux, FluxOR fluorescence; 0% buffer, 100% carvedilol maximal block; ratio percent of control, % at 10 µM; actives 99% (n = 2,400);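 active = ratio percent of control, averaged over triplicates, above buffer control mean plus 5 SD, cut at about 64% in these data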;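 note: ratio is the fluorescence rise from min to max over baseline after thallium stimulus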
# KCNK3 noninduced = KCNK3 inhibitor counter-screen hit in non-induced cells; non-induced KCNK3 parental cells, FluxOR thallium flux; hits give low values; actives 40% (n = 2,400); thallium flux ratio (lower = more inhibition) at 10 µM; shares compounds with KCNK3 inh;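 active = thallium flux ratio, averaged over three wells, more than 5 SD below the buffer control mean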;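 note: host cells are CHO cells without KCNK3 induction; ratio is peak minus trough fluorescence over baseline then normalized to buffer controls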
# The depositor's hits bear a star; i = inactive; · = not tested or not shown.
SMILES,KCNQ1 act,KCC2 mod,KCNK3 inh,KCNK9 block,KCNQ1 inh,hERG protect,KCNK3 confirm,KCNK3 noninduced
Cc1ccnc(NC(=O)CCC(=O)N(CC(=O)NCc2ccc(F)cc2)Cc2ccccc2)c1,i,·,i,i,i,-5,·,·
CCOc1cccc(C(=O)Nc2cccc(NC(=O)c3ccco3)c2)c1,i,-0.93,-12*,-6.8*,i,-23,76*,i
CCCc1nnc(NC(=O)CCC(=O)NC2CCCCCC2)s1,i,·,i,i,i,-7,·,·
Nc1ncc(S(=O)(=O)c2ccc([N+](=O)[O-])cc2)s1,·,·,i,·,·,·,·,·
CCOc1ccc(NC(=O)CN(C)C(=O)CCCOc2ccc(Cl)c(C)c2)cc1OCC,i,·,-9.9*,i,i,-6,93*,i
CC(=O)c1ccccc1OC(=O)c1c(F)cccc1F,i,0.29,i,i,i,-7,·,·
Cc1ccc(S(=O)(=O)N2CC3(C)CN(S(=O)(=O)c4ccc(C)cc4)CC(C)(C2)C3)cc1,i,·,i,i,i,2,·,·
CC1=C(C(=O)Nc2cccc(C(=O)NCc3ccccc3C)c2)SCCO1,i,·,-8.8*,-6.6*,i,-11,100*,i
CCCCN(C(=O)c1cccc(S(=O)(=O)N(C)c2ccc(C)cc2)c1)c1c(N)n(CCCC)c(=O)[nH]c1=O,i,·,i,i,i,-10,·,·
COc1ccccc1NS(=O)(=O)c1cccc(NC(=O)c2sc3ccccc3c2Cl)c1,i,-0.074,-9.1*,i,i,-12,96*,i
O=C(CSc1ncnc2sc3c(c12)CCCC3)c1ccccc1,i,2.8,i,i,i,-9,·,·
Cc1nn(Cc2ccc(F)cc2)c2sc(C(=O)Nc3ccccc3N3CCOCC3)cc12,i,0.059,i,i,i,-6,·,·
COc1ccc(CCN(Cc2cc3cc(C)cc(C)c3nc2Cl)C(=O)C2CC2)cc1,i,1.7,-11*,i,i,-17,98*,i
C=CCOC(=O)C1=C[C@H](c2ccc3c(c2)OCO3)C[C@H](OCCCCO)O1,i,·,i,i,i,-2,·,·
O=C(CC1CCCC1)N1CCCC(Nc2cccc(F)c2)C1 (stereo not drawn),i,·,i,i,i,-13,·,·
Cc1nn(-c2ccccc2)c2ncc(C(=O)c3cc(Cl)ccc3O)cc12,i,0.059,i,i,i,-7,·,·
CCCn1c(=O)c(C(=O)NNC(=O)c2ccccc2Cl)c(O)c2ccccc21,i,·,i,i,i,-10,·,·
COc1ccc(CN2CCN(C(=O)C3CCN(C(=O)Nc4ccccc4)CC3)CC2)cc1OC,·,·,i,·,·,·,·,·
O=C(Nc1cccc2ncccc12)c1cc([N+](=O)[O-])ccc1Cl,i,·,i,i,i,-3,·,·
Cc1ccc(SCC(=O)N2c3ccccc3Sc3ccccc32)cc1,i,·,-9.6*,i,i,-8,105*,0.16*
COc1ccc(C(=O)C2CCCN(S(=O)(=O)c3ccc(C(C)=O)cc3)C2)c(C)c1 (stereo not drawn),i,·,-10*,i,i,-8,120*,0.15*
O=C(Nc1cccc(Cl)c1)c1cc(S(=O)(=O)N2CCOCC2)cs1,i,·,i,i,i,-12,·,·
Cc1ccc(NC(=O)CN(C)C(=O)Cc2c[nH]c3ccccc23)cc1,·,·,i,·,·,·,·,·
c1cnc(SCCCOc2ccc3ccccc3c2)nc1,i,0.0022,-10*,i,i,-8,114*,0.14*
Cc1ccc(S(=O)(=O)CCC(=O)c2cccc([N+](=O)[O-])c2)cc1,i,·,-9.5*,i,i,-26,114*,0.12*
SMILES,KCNQ1 act,KCC2 mod,KCNK3 inh,KCNK9 block,KCNQ1 inh,hERG protect,KCNK3 confirm,KCNK3 noninduced
Cc1c(Cl)cccc1NC(=S)NCC1COc2ccccc2O1 (stereo not drawn),i,-1.2,-8.9*,i,i,-9,125*,0.14*
O=C(CSC1=N/C(=C/c2ccco2)C(=O)N1c1ccc(OC(F)F)cc1)NC1CCS(=O)(=O)C1 (stereo not drawn),i,0.72,-8.9*,i,i,-10,83*,i
Cc1cc(NC(=O)c2cc3cccc([N+](=O)[O-])c3[nH]2)ccc1F,i,0.4,-13*,i,11*,-8,126*,0.14*
c1ccc(N2CCN(Cc3nnnn3C3CCCCC3)CC2)cc1,i,-0.72,i,i,i,-8,·,·
Cc1ccc(C)c(OCc2cc(C(=O)N3CCN(C(=O)c4ccco4)CC3)no2)c1,i,·,i,i,i,-11,·,·
CC(C)N(C(=O)N1CCN(c2ccnc3cc(Cl)ccc23)CC1)C(C)C,i,·,i,i,i,-12,·,·
CC1(C2CC2)NC(=O)N(CC(=O)N2CCN(c3ccccc3)CC2)C1=O (stereo not drawn),·,·,i,·,·,·,·,·
CCOC(=O)N1CCN(C(=O)CSCC(=O)Nc2nc(-c3ccc(-c4ccccc4)cc3)cs2)CC1,i,-0.19,-10*,i,6*,-15,117*,0.15*
C/C(=N\Nc1nc(N2CCCCC2)nc(N2CCOCC2)n1)c1cccs1,i,0.31,i,i,i,-10,·,·
CC(=O)c1ccccc1C(=O)N1CCCC(C(=O)c2ccc(C(F)(F)F)cc2)C1 (stereo not drawn),i,·,i,i,i,-12,·,·
COc1cccc(-c2cc(C(=O)N3CCCc4ccccc43)no2)c1,i,-2.1,-12*,i,i,-13,115*,i
Cc1cc(C(=O)CN2C(=O)c3cccc(N)c3C2=O)c(C)n1Cc1cccs1,i,-0.83,-11*,i,i,-7,121*,i
O=C1N(Cc2cccc(Cl)c2)C[C@@H]2C[C@@H](c3ccco3)N3CCC[C@@]123,i,0.029,-9.2*,i,i,-8,88*,i
Cc1c(C(C)(C)C)sc(=NC(=O)c2ccccc2O)n1C,i,·,-9.7*,i,i,-5,65*,i
Cc1cccc(-n2cnc3c(c2=O)c2nc4ccccc4nc2n3Cc2ccco2)c1,i,·,i,i,i,-10,·,·
C=C(c1ccc2nc(NC(=O)OC)[nH]c2c1)c1cccs1,·,·,i,·,·,·,·,·
O=C1NC(=Nc2ccccc2)S/C1=C/c1cccnc1,i,·,-11*,i,i,-8,90*,i
COCCNC(=O)c1ccccc1NC(=O)Cc1ccccc1[N+](=O)[O-],i,-0.99,-9.9*,i,i,-12,0,i
C[C@H]1COC(=O)[C@H](CC(=O)OC(C)(C)C)C/C=C\C[C@@H](CC(=O)N[C@@H](CO)Cc2ccccc2)C(=O)N1,·,·,i,·,·,·,·,·

# Screening results from PubChem.
